Measurements collected from several papers.
≈ marks a conversion by molar mass, not a printed value.

SMILES	organism	assay	test system	setting	endpoint	value
CC(C)[C@H](N)C(=O)OCCCCCn1cnc2nc(NCc3ccc(Cl)c(Cl)c3)[nH]c(=O)c21	Bacteroides fragilis	microbial growth, agar dilution	–	48 h	MIC	> 32 µg/mL
CCCCCOc1ccc(-c2cc(-c3ccc(C(=O)N[C@H]4C[C@@H](O)[C@@H](O)NC(=O)[C@@H]5[C@@H](O)[C@@H](C)CN5C(=O)[C@H]([C@H](O)CC(N)=O)NC(=O)[C@H]([C@H](O)[C@@H](O)c5ccc(O)c(OS(=O)(=O)O)c5)NC(=O)[C@@H]5C[C@@H](O)CN5C(=O)[C@H]([C@@H](C)O)NC4=O)cc3)no2)cc1	Lodderomyces parapsilosis	microbial growth	–	–	MIC90	4 µg/mL (≈ 3.15 µM)
Cn1cnc2nc(NCc3ccc(Cl)c(Cl)c3)[nH]c(=O)c21	Bacteroides fragilis	microbial growth, agar dilution	–	48 h	MIC	> 32 µg/mL
CCOC(=O)c1ccccc1S(=O)(=O)NC(=O)Nc1nc(Cl)cc(OC)n1	Lodderomyces parapsilosis	microbial growth, broth dilution	–	24 h	MIC50	1.1 µM
Nc1ccn(C[C@@H](CO)OCP(=O)(O)O)c(=O)n1	Human alphaherpesvirus 1	cytopathic effect	HEL	–	EC50	2000 nM
OC(Cn1cncn1)(Cn1cncn1)c1ccc(F)cc1F	Aspergillus niger	microbial killing	–	–	MFC	40 µM (≈ 12.3 µg/mL)
CC[C@H](C)C[C@H](C)CCCCCCCCC(=O)N[C@H]1C[C@@H](O)[C@@H](NCCN)NC(=O)[C@@H]2[C@@H](O)CCN2C(=O)[C@H]([C@H](O)CCN)NC(=O)[C@H]([C@H](O)[C@@H](O)c2ccc(O)cc2)NC(=O)[C@@H]2C[C@@H](O)CN2C(=O)[C@H]([C@@H](C)O)NC1=O	Lodderomyces parapsilosis	microbial growth, broth dilution	ATCC22019	–	MIC	0.5 µg/mL
O=c1[nH]c(=O)n([C@H]2C[C@H](O)[C@@H](CO)O2)cc1/C=C/Br	Human alphaherpesvirus 1	cytopathic effect	HEL	–	EC50	2000 nM
Cc1ncc([N+](=O)[O-])n1CCO	Bacteroides fragilis	microbial growth	–	–	MIC50	0.5 µg/mL
O=C(NCc1ccc2c(c1)OCO2)c1ccc(Br)cc1F	Aspergillus brasiliensis	microbial growth	ATCC16404	72 h	MIC	> 200 µM
O=[N+]([O-])c1ccc(C2=[N+]([O-])c3ccccc3N3CCN=C23)cc1	Bacteroides fragilis	microbial growth	–	–	MIC50	≤ 0.06 µg/mL
Nc1nc2c(ncn2COCCO)c(=O)[nH]1	Human alphaherpesvirus 1	cytopathic effect	HEL	–	EC50	200 nM
